41 compounds from ChEMBL document CHEMBL1135707, “Identification of potent and selective mechanism-based inhibitors of the cysteine protease cruzain using solid-phase parallel synthesis” (J Med Chem, 2002) can be followed below.

Converted amounts (≈) assume the structure as drawn.

For one data set, the target named is Cruzipain (Trypanosoma cruzi, UniProt P25779). Nature of the data set: Inhibitory activity against cruzain, the major cysteine protease found in Trypanosoma cruzi. The gist of the method: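 Enzyme and inhibitor (in DMSO) preincubated 5 min before substrate addition. Read at ex 355/em 450 nm at four time points in the linear region. Activity taken against no-inhibitor controls, run in duplicate. Ki obtained from Williams–Morrison tight-binding fit.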
Sequence of Cruzipain (P25779 whole entry): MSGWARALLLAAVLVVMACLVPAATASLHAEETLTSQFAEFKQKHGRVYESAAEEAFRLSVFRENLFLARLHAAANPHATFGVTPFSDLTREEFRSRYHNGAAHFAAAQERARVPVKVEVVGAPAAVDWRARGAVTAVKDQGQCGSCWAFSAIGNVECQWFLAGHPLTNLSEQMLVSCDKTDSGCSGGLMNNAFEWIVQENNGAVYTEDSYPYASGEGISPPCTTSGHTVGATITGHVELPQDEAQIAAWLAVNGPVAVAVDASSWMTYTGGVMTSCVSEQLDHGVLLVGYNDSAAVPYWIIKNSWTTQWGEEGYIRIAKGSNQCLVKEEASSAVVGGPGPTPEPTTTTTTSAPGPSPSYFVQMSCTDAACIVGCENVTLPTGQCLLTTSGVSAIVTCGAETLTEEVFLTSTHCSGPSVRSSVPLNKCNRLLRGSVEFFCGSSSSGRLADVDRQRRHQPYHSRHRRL

The target of a further data set is Cathepsin B (Homo sapiens, UniProt P07858). Nature of the data set: Inhibitory activity against human Cathepsin B. The essentials: (§1)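 Buffer was 0.25 M sodium acetate pH 5.5 with 2 mM EDTA, 0.015% Brij-35 and 1 mM DTT. 5 min enzyme–inhibitor preincubation, ex 355/em 450 nm, duplicate wells. Ki obtained from Williams–Morrison fit.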
A further data set has as its target Procathepsin L (Homo sapiens, UniProt P07711). Nature of the data set: Inhibitory activity against human Cathepsin L. The essentials:
as §1

The nature of data set [1]: Aqueous solubility using UV analysis. The data set is classed as physicochemical. The gist of the method:
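Solubility measured by an outside lab after 2 h preincubation of inhibitor in pH 7.4 aqueous buffer at 37 °C. Quantitated by UV absorbance at 211 nm.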

Sequence of Procathepsin L (P07711 whole entry): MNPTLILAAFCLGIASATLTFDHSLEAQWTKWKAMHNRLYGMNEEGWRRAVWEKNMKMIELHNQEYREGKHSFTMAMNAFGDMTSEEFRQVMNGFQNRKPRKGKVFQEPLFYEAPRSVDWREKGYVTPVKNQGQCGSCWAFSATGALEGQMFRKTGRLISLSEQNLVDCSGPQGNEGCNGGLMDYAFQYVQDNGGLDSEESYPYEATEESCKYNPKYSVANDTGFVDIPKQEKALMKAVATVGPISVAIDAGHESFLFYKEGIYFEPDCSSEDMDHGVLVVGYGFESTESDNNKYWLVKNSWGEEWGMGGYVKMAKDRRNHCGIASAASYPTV

For orientation: Ki means the dissociation constant of the complex between target and ligand, obtained from inhibition or displacement. As to `O=C(N[C@@H](Cc1ccccc1)C(=O)N[C@@H](Cc1ccccc1)C(=O)CSCCc1ccccc1)OCc1ccccc1`, the affinity at Cruzipain, expressed as Ki, was 4.2 nM.
As for `O=C(N[C@@H](Cc1ccccc1)C(=O)N[C@@H](Cc1ccccc1)C(=O)CSCCCc1ccccc1)OCc1ccccc1`, the inhibition constant (Ki) on Cruzipain was determined as 2 nM; at Cathepsin B, 45.4 nM; at Procathepsin L it was 2.8 nM.
With `CC(C)CCSCC(=O)[C@H](Cc1ccccc1)NC(=O)[C@H](Cc1ccccc1)NC(=O)OCc1ccccc1`, the Ki on Cruzipain is 30.1 nM.
`O=C(N[C@@H](Cc1ccccc1)C(=O)N[C@@H](Cc1ccccc1)C(=O)CSCCCc1ccccc1)OCc1cccnc1`: the inhibitory constant (Ki) at Cruzipain was 5.5 nM.
The same measure, in the same setting: to `CCOC(=O)CCSCC(=O)[C@H](Cc1ccccc1)NC(=O)[C@H](CC(C)C)NC(=O)N1CCOCC1` belongs 69.6 nM.
The solubility is how much of the substance goes into solution per volume. Higher therefore signals a readily soluble substance. `CC(C)(C)SCC(=O)[C@H](Cc1ccccc1)NC(=O)[C@H](Cc1ccccc1)NC(=O)OCc1cccnc1` returned a Ki at Cruzipain of 4.6 nM. In addition, the solubility in data set [1] worked out at 288 µM (≈ 154 µg/mL).
In the case of `CCOC(=O)CCSCC(=O)[C@H](Cc1ccccc1)NC(=O)[C@H](Cc1ccccc1)NC(=O)OCc1ccccn1`, the Ki on Cruzipain was determined as 30.4 nM.
`O=C(N[C@@H](Cc1ccccc1)C(=O)N[C@@H](Cc1ccccc1)C(=O)CSC1CCCC1)OCc1ccccc1` displayed a Ki at Cruzipain of 34.3 nM.
In turn, `CC(C)C[C@H](NC(=O)N1CCOCC1)C(=O)N[C@@H](Cc1ccccc1)C(=O)CSCCCc1ccccc1` came in with a Ki at Cruzipain of 131 nM.
Regarding `CC(C)C[C@H](NC(=O)OCc1ccccc1)C(=O)N[C@@H](Cc1ccccc1)C(=O)CSC(C)(C)C`, the Ki on Cruzipain came out at 1.3 nM; at Cathepsin B it was 112 nM; on Procathepsin L, 7.9 nM.
For `CCOC(=O)C(C)SCC(=O)[C@H](Cc1ccccc1)NC(=O)[C@H](Cc1ccccc1)NC(=O)OCc1ccccc1` (some centres undefined), at Cruzipain, the Ki was 37 nM.
For `CC(C)(C)SCC(=O)[C@H](CCc1ccccc1)NC(=O)[C@H](Cc1ccccc1)NC(=O)OCc1cccnc1`, the Ki at Cruzipain is 1.4 nM; on Cathepsin B, 600 nM; at Procathepsin L, 9.6 nM.
`CC(C)C[C@H](NC(=O)N1CCOCC1)C(=O)N[C@@H](Cc1ccccc1)C(=O)CSC(C)(C)C` gave a Ki on Cruzipain of 59.7 nM.
Still for that read-out and setting: to `CCOC(=O)CCSCC(=O)[C@H](Cc1ccccc1)NC(=O)[C@H](Cc1ccccc1)NC(=O)N1CCOCC1` belongs 59.1 nM.
The compound `CCOC(=O)CCSCC(=O)[C@H](Cc1ccccc1)NC(=O)[C@H](Cc1ccccc1)NC(=O)OCc1cccnc1` returned a Ki at Cruzipain of 22.7 nM.
`CCC(C)SCC(=O)[C@H](Cc1ccccc1)NC(=O)[C@H](Cc1ccccc1)NC(=O)OCc1ccccc1` (some centres undefined) displayed an inhibition constant Ki on Cruzipain of 5.8 nM.
On the same count and under the same terms, to `O=C(N[C@@H](Cc1ccccc1)C(=O)N[C@@H](Cc1ccccc1)C(=O)CSC1CCCCC1)OCc1ccccc1` belongs 7.5 nM.
Still for that read-out and setting: under `CC(C)(C)CC(C)(CC(C)(C)C)SCC(=O)[C@H](Cc1ccccc1)NC(=O)[C@H](Cc1ccccc1)NC(=O)OCc1ccccc1` stands 5 nM.
For the compound `CC(C)(C)SCC(=O)[C@H](Cc1ccccc1)NC(=O)[C@H](Cc1ccccc1)NC(=O)OCc1ccccc1`, the inhibitory constant (Ki) on Cruzipain was found to be 2.5 nM; on Cathepsin B, 45 nM; on Procathepsin L, 1.7 nM. In data set [1], this compound gave a solubility of 70 µM (≈ 37.3 µg/mL).
The compound `CCOC(=O)CCSCC(=O)[C@H](Cc1ccccc1)NC(=O)[C@H](CC(C)C)NC(=O)OCc1ccccc1` displayed a Ki on Cruzipain of 8 nM.
With `CCOC(=O)CCSCC(=O)[C@H](Cc1ccccc1)NC(=O)[C@H](Cc1ccccc1)NC(=O)OCc1ccccc1`, the figures for the Ki on Cruzipain, on Cathepsin B and on Procathepsin L were 2.9 nM, 42.7 nM and 1.5 nM, respectively.
Consider `CC(C)(C)SCC(=O)[C@H](Cc1ccccc1)NC(=O)[C@H](Cc1ccccc1)NC(=O)N1CCOCC1`, for which affinity on Cruzipain was put at a Ki of 54.6 nM.
For `CC(C)C[C@H](NC(=O)OCc1ccccc1)C(=O)N[C@@H](Cc1ccccc1)C(=O)CSCCCc1ccccc1`, the Ki at Cruzipain came out at 1 nM; at Cathepsin B it was 136 nM; at Procathepsin L it was 4.7 nM.
For `CC(C)SCC(=O)[C@H](Cc1ccccc1)NC(=O)[C@H](Cc1ccccc1)NC(=O)OCc1ccccc1`, affinity on Cruzipain was put at a Ki of 4.6 nM.
`CC(C)C[C@H](NC(=O)OCc1ccccc1)C(=O)N[C@@H](Cc1ccccc1)C(=O)CSC(C)C` had an inhibition constant Ki on Cruzipain of 7.8 nM.
The compound `COc1ccc(CSCC(=O)[C@H](Cc2ccccc2)NC(=O)[C@H](Cc2ccccc2)NC(=O)OCc2ccccc2)cc1` registered a Ki on Cruzipain of 32.4 nM.
For the compound `CC(C)C[C@H](NC(=O)OCc1cccnc1)C(=O)N[C@@H](CCc1ccccc1)C(=O)CSCCCc1ccccc1`, the results for the Ki on Cruzipain, on Cathepsin B and at Procathepsin L were 1.1 nM, 1700 nM and 144 nM, respectively.
With `O=C(N[C@@H](Cc1ccccc1)C(=O)N[C@@H](Cc1ccccc1)C(=O)CSCc1ccccc1)OCc1ccccc1`, the inhibitory constant (Ki) at Cruzipain is 44 nM.
Still for that read-out and setting: to `CC(C)(C)c1ccc(CSCC(=O)[C@H](Cc2ccccc2)NC(=O)[C@H](Cc2ccccc2)NC(=O)OCc2ccccc2)cc1` belongs 22 nM; to `CC(C)(C)CC(C)(C)SCC(=O)[C@H](Cc1ccccc1)NC(=O)[C@H](Cc1ccccc1)NC(=O)OCc1ccccc1`, 10.4 nM.
Still for that read-out and setting: under `CC(C)C[C@H](NC(=O)OCc1ccccn1)C(=O)N[C@@H](Cc1ccccc1)C(=O)CSC(C)(C)C` stands 13.8 nM.
In turn, `CCOC(=O)CSCC(=O)[C@H](Cc1ccccc1)NC(=O)[C@H](Cc1ccccc1)NC(=O)OCc1ccccc1` registered a Ki at Cruzipain of 31.2 nM.
The same measure, in the same setting: to `O=C(CSCCCc1ccccc1)[C@H](Cc1ccccc1)NC(=O)[C@H](Cc1ccccc1)NC(=O)N1CCOCC1` belongs 216 nM; to `O=C(N[C@@H](Cc1ccccc1)C(=O)N[C@@H](Cc1ccccc1)C(=O)CSCc1ccc(Cl)cc1)OCc1ccccc1`, 82.7 nM.
`CC(C)C[C@H](NC(=O)OCc1cccnc1)C(=O)N[C@@H](Cc1ccccc1)C(=O)CSC(C)(C)C` yielded an inhibition constant (Ki) at Cruzipain of 4.8 nM. This compound also yielded a solubility in data set [1] of 378 µM (≈ 189 µg/mL).
With `CNC(=O)CSCC(=O)[C@H](Cc1ccccc1)NC(=O)[C@H](Cc1ccccc1)NC(=O)OCc1ccccc1`, the affinity at Cruzipain corresponds to a Ki of 15 nM.
Turning to `CC(C)C[C@H](NC(=O)OCc1cccnc1)C(=O)N[C@@H](CCc1ccccc1)C(=O)CSC(C)(C)C`, the inhibition constant Ki at Cruzipain was determined as 2 nM; at Cathepsin B, 1300 nM; at Procathepsin L it was 44 nM.
`CC(=O)NCCSCC(=O)[C@H](Cc1ccccc1)NC(=O)[C@H](Cc1ccccc1)NC(=O)OCc1ccccc1` yielded an inhibition constant (Ki) on Cruzipain of 34.3 nM.
Consider `CC(C)C[C@H](NC(=O)OCc1ccncc1)C(=O)N[C@@H](Cc1ccccc1)C(=O)CSC(C)(C)C`, for which the Ki came out at 14.1 nM at Cruzipain, 4800 nM on Cathepsin B and 28.8 nM on Procathepsin L.
Compound `O=C(N[C@@H](Cc1ccccc1)C(=O)N[C@@H](CCc1ccccc1)C(=O)CSCCCc1ccccc1)OCc1cccnc1` (stereo in doubt; 16d) displayed an inhibitory constant (Ki) at Cruzipain of 5.4 nM.
As for `O=C(N[C@@H](Cc1ccccc1)C(=O)N[C@@H](CCc1ccccc1)C(=O)CSCCCc1ccccc1)OCc1cccnc1` (stereo in doubt; 16e), the Ki stood at 0.9 nM at Cruzipain, 700 nM at Cathepsin B and 28.8 nM on Procathepsin L.
